Legend:
[1] = target: Phosphatidylinositol 4,5-bisphosphate 3-kinase catalytic subunit alpha isoform (Bos taurus, UniProt P32871); assay: Inhibition of GST-tagged bovine PI3K p110-alpha by SPA
Outline: (§1)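 Radiometric SPA. Enzyme and compound (in DMSO) in 20 mM Tris-HCl pH 7.4, 160 mM NaCl, 2 mM DTT, 30 mM MgCl2, 0.4 mM EDTA, 0.4 mM EGTA. Stopped with wheat germ agglutinin-coated SPA beads in PBS, then centrifuged. IC50 is the mean of at least two determinations.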

A375 (human) = assay: Antiproliferative activity against human A375 cells after 46 hrs; conditions: A375, 46 h
HeLa [2] = assay: Antiproliferative activity against human HeLa cells after 46 hrs; format: functional, cell-based
Outline: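 Serum-induced proliferation. Compound (1 µL) spotted into wells, then 1×10^4 cells added. After 46 h incubation, Alamar Blue added; fluorescence read 2 h later at ex 544/em 590 nm.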

[3] = Half life in ip dosed mouse; format: ADME, organism-based; conditions: in vivo
Outline: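 Mice dosed intraperitoneally. Plasma half-life determined by HPLC/MS/MS.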

[4] = target: Phosphatidylinositol 4,5-bisphosphate 3-kinase catalytic subunit beta isoform (Homo sapiens, UniProt P42338); assay: Inhibition of GST-tagged human PI3K p110-beta by SPA; outline: as §1
Chain of Phosphatidylinositol 4,5-bisphosphate 3-kinase catalytic subunit beta isoform (P42338 whole entry, the tested form may be a part, canonical isoform): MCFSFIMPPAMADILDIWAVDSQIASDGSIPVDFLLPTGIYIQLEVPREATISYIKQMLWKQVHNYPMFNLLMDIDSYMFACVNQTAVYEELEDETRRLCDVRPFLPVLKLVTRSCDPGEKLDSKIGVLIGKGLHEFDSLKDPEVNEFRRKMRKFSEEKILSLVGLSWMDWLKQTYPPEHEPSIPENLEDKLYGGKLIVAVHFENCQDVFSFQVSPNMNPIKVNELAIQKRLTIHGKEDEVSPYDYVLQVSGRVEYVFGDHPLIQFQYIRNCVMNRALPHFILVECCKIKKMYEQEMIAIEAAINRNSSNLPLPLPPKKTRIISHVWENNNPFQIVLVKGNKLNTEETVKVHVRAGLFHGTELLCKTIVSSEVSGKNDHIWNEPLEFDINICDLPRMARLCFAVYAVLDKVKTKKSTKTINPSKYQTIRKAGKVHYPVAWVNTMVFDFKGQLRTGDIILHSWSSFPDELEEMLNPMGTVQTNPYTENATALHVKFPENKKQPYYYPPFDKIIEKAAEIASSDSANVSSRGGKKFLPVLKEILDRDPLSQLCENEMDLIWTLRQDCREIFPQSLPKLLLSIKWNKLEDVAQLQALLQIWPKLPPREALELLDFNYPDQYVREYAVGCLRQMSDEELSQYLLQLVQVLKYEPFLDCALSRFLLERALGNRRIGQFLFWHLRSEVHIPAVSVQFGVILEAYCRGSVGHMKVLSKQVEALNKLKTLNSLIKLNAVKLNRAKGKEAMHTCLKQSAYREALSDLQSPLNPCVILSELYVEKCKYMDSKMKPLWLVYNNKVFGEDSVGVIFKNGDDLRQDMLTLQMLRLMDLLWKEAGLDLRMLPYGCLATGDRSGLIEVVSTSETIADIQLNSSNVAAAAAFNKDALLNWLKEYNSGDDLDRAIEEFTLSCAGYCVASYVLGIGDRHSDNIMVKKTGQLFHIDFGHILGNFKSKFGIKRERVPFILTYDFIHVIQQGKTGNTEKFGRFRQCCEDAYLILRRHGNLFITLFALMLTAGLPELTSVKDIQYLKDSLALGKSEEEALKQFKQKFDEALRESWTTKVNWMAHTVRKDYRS

[5] = target: Phosphatidylinositol 4-phosphate 3-kinase C2 domain-containing subunit beta (Homo sapiens, UniProt O00750); assay: Inhibition of Glu-tagged PI3K C2-beta by SPA
Chain of Phosphatidylinositol 4-phosphate 3-kinase C2 domain-containing subunit beta (O00750 whole entry, the tested form may be a part, canonical isoform): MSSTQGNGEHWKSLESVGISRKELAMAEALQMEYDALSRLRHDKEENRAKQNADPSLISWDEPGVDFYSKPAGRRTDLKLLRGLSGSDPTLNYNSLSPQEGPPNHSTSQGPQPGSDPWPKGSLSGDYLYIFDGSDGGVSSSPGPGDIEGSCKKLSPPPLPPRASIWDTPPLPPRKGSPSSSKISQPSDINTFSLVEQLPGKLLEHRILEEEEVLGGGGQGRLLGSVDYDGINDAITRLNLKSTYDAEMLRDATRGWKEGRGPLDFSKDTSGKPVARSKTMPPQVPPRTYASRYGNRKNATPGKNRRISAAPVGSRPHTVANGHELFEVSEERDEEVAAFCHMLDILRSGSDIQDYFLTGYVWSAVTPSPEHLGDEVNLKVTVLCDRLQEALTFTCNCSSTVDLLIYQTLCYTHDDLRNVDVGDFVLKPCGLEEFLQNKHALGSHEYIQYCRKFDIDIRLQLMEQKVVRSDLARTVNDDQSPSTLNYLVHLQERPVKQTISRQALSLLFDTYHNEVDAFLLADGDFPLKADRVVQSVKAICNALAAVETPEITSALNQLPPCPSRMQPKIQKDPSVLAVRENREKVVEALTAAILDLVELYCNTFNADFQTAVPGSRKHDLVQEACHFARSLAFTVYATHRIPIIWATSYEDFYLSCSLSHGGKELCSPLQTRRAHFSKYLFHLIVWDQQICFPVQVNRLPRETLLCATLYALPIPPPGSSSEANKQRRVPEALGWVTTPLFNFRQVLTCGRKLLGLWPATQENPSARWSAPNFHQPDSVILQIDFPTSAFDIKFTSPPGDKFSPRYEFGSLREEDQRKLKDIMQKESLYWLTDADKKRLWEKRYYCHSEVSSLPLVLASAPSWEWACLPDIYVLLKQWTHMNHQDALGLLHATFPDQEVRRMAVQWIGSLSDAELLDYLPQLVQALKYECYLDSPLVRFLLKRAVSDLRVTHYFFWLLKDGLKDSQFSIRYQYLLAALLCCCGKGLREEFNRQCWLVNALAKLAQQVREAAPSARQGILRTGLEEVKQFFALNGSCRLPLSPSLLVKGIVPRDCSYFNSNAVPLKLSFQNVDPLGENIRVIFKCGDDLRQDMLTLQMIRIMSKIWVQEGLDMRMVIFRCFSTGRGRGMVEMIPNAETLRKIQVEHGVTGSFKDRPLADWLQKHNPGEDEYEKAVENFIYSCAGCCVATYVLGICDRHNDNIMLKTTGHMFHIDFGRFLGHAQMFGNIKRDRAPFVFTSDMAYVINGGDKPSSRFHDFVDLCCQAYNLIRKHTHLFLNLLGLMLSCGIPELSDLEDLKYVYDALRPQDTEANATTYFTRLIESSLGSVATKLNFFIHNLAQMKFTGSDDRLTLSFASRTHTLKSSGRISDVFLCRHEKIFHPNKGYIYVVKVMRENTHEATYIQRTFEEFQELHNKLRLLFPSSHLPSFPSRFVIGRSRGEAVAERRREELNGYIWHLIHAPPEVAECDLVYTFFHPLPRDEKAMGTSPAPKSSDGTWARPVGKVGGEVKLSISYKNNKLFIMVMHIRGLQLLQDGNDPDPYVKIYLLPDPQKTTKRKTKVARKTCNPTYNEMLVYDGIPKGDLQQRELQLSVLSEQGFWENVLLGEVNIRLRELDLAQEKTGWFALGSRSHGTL
Outline: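 SPA as for the class I isoforms, but the PI3K C2β buffer is 20 mM Tris-HCl pH 7.4, 160 mM NaCl, 2 mM DTT, 5 mM MgCl2, 15 mM CaCl2, 0.4 mM EDTA. Run 120 min at room temperature. Captured on WGA-coated SPA beads. IC50 is the mean of at least two determinations.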

HeLa [6] = assay: Suppression of tumor growth in BALB/c nu/nu mouse implanted with human HeLa cells at 25 mg/kg, ip after 2 weeks relative to control; format: functional; conditions: route intraperitoneal
Outline: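 HeLa xenografts in nude mice, five animals per group. Dosing began when tumours reached about 100 mm³. 25 mg/kg (as free base) given ip once daily for 2 weeks, suspended in 20% hydroxypropyl-β-cyclodextrin/saline; the vehicle group served as control. Tumour volume = 1/2 × (short diameter)² × (long diameter).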

[7] = target: Phosphatidylinositol 4,5-bisphosphate 3-kinase catalytic subunit gamma isoform (Homo sapiens, UniProt P48736); assay: Inhibition of His-tagged PI3K p110gamma by SPA; outline: as §1
Chain of Phosphatidylinositol 4,5-bisphosphate 3-kinase catalytic subunit gamma isoform (P48736 whole entry, canonical isoform): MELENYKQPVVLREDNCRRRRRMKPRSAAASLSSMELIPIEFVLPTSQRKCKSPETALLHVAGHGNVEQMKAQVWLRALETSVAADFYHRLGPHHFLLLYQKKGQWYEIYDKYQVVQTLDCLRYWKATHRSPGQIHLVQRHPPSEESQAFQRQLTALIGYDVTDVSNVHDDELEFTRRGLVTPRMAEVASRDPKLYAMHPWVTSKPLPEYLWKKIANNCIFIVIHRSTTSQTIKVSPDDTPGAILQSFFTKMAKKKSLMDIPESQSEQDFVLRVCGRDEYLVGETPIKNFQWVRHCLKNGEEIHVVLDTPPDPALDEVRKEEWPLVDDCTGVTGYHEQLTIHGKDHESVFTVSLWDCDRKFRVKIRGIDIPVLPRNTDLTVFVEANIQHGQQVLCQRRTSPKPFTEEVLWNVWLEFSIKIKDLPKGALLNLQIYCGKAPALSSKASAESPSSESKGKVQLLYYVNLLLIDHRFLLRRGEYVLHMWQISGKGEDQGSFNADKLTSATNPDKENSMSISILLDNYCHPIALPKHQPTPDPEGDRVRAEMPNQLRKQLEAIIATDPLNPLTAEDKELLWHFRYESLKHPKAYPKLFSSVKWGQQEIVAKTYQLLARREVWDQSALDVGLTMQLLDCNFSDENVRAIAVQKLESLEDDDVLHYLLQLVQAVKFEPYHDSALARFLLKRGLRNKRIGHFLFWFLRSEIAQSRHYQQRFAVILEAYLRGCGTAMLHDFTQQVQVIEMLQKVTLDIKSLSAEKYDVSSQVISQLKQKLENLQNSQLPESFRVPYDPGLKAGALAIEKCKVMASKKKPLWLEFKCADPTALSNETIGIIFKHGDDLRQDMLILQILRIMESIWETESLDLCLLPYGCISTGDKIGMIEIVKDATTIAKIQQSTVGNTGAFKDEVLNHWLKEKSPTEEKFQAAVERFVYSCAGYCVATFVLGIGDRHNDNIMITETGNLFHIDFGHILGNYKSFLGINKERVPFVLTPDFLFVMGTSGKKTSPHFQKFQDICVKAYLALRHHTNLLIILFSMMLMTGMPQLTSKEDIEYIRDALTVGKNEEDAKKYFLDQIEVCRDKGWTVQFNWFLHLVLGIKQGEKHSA

Chain of Phosphatidylinositol 4,5-bisphosphate 3-kinase catalytic subunit alpha isoform (P32871 whole entry, canonical isoform): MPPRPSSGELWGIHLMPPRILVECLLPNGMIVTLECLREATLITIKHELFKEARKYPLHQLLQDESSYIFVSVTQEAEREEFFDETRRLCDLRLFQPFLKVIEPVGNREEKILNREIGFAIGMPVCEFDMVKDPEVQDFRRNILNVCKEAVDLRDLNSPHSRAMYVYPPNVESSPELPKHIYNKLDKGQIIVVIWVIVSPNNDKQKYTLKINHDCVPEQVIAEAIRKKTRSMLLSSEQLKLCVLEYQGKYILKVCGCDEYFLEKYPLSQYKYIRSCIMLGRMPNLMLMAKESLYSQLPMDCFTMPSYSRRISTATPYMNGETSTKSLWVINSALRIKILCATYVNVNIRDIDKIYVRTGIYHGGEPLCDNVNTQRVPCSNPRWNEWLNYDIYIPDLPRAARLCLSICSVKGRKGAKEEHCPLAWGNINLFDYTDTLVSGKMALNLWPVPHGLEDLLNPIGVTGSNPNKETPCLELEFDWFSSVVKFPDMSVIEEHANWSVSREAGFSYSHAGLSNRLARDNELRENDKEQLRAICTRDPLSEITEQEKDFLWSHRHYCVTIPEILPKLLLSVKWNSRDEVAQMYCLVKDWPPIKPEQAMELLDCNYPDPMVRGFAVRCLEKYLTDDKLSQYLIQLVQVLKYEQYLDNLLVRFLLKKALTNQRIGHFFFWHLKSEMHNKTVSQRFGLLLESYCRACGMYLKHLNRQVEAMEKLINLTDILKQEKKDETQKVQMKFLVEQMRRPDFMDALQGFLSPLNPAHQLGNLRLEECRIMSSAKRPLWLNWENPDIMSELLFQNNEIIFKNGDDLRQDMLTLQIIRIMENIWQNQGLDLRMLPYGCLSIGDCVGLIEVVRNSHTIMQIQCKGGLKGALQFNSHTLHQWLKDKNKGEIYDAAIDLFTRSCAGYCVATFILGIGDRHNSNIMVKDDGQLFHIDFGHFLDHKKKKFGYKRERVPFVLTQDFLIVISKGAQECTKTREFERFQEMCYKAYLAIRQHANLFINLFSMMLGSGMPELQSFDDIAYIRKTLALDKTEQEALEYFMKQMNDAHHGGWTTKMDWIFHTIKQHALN

Row | SMILES | IC50 [1] | IC50 (A375 (human)) | further results
1 | Cc1nc2ccc(Cl)cn2c1-c1ccn(S(=O)(=O)c2cccc([N+](=O)[O-])c2)n1 | 280 nM | – | –
2 | Cc1ccc([N+](=O)[O-])cc1S(=O)(=O)n1ccc(-c2cnc3ccc(Br)cn23)n1 | 1.8 nM | 170 nM | –
3 | Cc1ccc([N+](=O)[O-])cc1S(=O)(=O)n1ccc(-c2c(C)nc3ccc(Cl)cn23)n1 | 2.8 nM | 830 nM | –
4 | Cc1nc2ccc(Cl)cn2c1-c1ccn(S(=O)(=O)c2ccc([N+](=O)[O-])cc2)n1 | > 30000 nM | – | –
5 | Cc1ccc([N+](=O)[O-])cc1S(=O)(=O)n1ccc(-c2c(C)nc3ccc(Br)cn23)n1 | 3.1 nM | 730 nM | –
6 | Cc1nc2ccc(Cl)cn2c1-c1ccn(S(=O)(=O)c2ccc(F)cc2)n1 | 760 nM | – | –
7 | Cc1nc2ccccn2c1-c1ccn(S(=O)(=O)c2ccc(F)cc2)n1 | 670 nM | 23000 nM | –
8 | Cc1ccc([N+](=O)[O-])cc1S(=O)(=O)n1ccc(-c2cnc3ccc(Cl)cn23)c1 | 100 nM | 12000 nM | –
9 | O=[N+]([O-])c1ccc(CO)c([S+]([O-])c2nc(-c3cnc4ccc(Cl)cn34)cs2)c1 (centres undefined) | 20 nM | 19000 nM | –
10 | Cc1ccc([N+](=O)[O-])cc1S(=O)(=O)c1nc(-c2cnc3ccc(Cl)cn23)cs1.Cl | 2.8 nM | 140 nM | IC50 (HeLa [2]): 210 nM; half-life [3]: 156 min; IC50 [4]: 170 nM; IC50 [5]: 100 nM; Activity (HeLa [6]): 37%; IC50 [7]: 230 nM
11 | Cc1ccc([N+](=O)[O-])cc1[S+]([O-])c1nc(-c2cnc3ccc(Cl)cn23)cs1 (centres undefined) | 31 nM | 270 nM | –
12 | Cc1ccc([N+](=O)[O-])cc1Sc1nc(-c2cnc3ccc(Cl)cn23)cs1 | 82 nM | 3370 nM | –
13 | O=c1cc(N2CCOCC2)oc2c(-c3ccccc3)cccc12 [LY-294002] | – | 8400 nM | IC50 [5]: 2100 nM

— ChEMBL document CHEMBL1144502, “Synthesis and biological evaluation of imidazo[1,2-a]pyridine derivatives as novel PI3 kinase p110alpha inhibitors” (Bioorg Med Chem, 2007)
